Hits are enriched below; roughly 3.9% of the tested compounds scored in any of these assays.
HSP90 inh = blocks HSP90-mediated luciferase refolding in reticulocyte lysate; Rabbit reticulocyte lysate, luciferase refolding luminescence, 3 h; inhibition, % at 5.6 µM; 290,000 tested, 0.91% active; AID 1789;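 active = inhibition above the screen-wide mean plus 3 SD, computed separately per campaign, cut at about 16% in these data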;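 also: 0% = DMSO wells and 100% = 60 µM geldanamycin wells; inhibitors lower the luminescence because luciferase stays unfolded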
DNA FID counter-1 = counter-screen for HCV NS3 helicase inhibitors: DNA intercalator displacement | DNA fluorescent intercalator displacement, fluorescence | inhibition, % at 7.9 µM | 290,000 tested, 0.17% active;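 also: 0% = vehicle and 100% = reference compound; higher means more ethidium bromide displaced from hairpin DNA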
core dimer inh = blocks dimerization of HCV core protein. TR-FRET GST/Flag-core106 dimerization, 1536-well. inhibition, % at 5 µM. 300,000 tested, 0.33% active;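 active = inhibition above the mean of all tested compounds plus 3 SD, set per screening campaign, cut at about 45% in these data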
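assay system = GST-tagged and Flag-tagged HCV core protein residues 1-106 | controls = unlabelled core106 and no-GST-core106 wells | incubation = compound-protein-antibody incubation 4 h at 22.5 °C | probe or stimulus = Eu donor and XL665 acceptor anti-tag antibodies | read-out = % inhibition based on acceptor/donor emission ratio | signal = TR-FRET 671 and 617 nm emission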
HSF1 inhib = HSF1 inhibition; NIH3T3-HGL HSE-luciferase, MG132-induced, luminescence 8 h; active compounds read low; 300,000 tested, 0.77% active; AID 2098; activity change, negative = inhibition, % at 7.5 µM (by protocol);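 active = more than half of replicate wells show activity change below -50%, luminescence cut by over half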;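 also: luciferase reports HSF-1 transcriptional activity via heat shock element; 0% = median of DMSO wells and -100% = zero luminescence signal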
HCV NS3 hel inh = inhibitors of Hepatitis C virus NS3 helicase | inhibition, % at 10.9 µM | 290,000 tested, 0.56% active | NS3 helicase DNA unwinding, Cy5 molecular beacon fluorescence;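 active = inhibition above the mean of all tested compounds plus 3 SD, set per campaign, cut at about 35% in these data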;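 also: 0% = DMSO wells and 100% = thioflavine S control wells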
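System: Hepatitis C virus NS3 helicase domain fragment enzyme | Reagent: Annealed dual-labelled DNA beacon duplex, ATP-started | Compound dosing: 10.9 µM single point, 0.8% DMSO | Incubation: 1 h reaction at 25 °C, ATP-initiated | Technique: Cy5 fluorescence | Evaluation: Percent inhibition from t60/t0 fluorescence ratio | Benchmarks: Low DMSO, high thioflavine S at 110 µM | Replication: Singlicate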
HSF-1 act = increases HSF-1 driven luciferase reporter signal; NIH3T3-HGL HSF-1 luciferase reporter, MG132, 8 h; 100% = twice DMSO control signal; activation, % at 9 µM; 300,000 tested, 1.7% active; AID 504408;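 active = mean replicate activation of at least 50% with a set share of replicates each reaching 50%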;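 also: 0% = median of the neutral control wells and 100% = twice that signal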
NS3 helicase cf = HCV NS3 helicase inhibition, confirmation assay; inhibition, % at 10.9 µM; shares compounds with HCV NS3 hel inh; 1,600 tested, 31% active; AID 1943; NS3 helicase DNA unwinding, Cy5 molecular beacon fluorescence;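 active = inhibition above the mean of all tested compounds plus 3 SD, cutoff set per campaign, cut at about 36% in these data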
DNA FID counter-2 = displaces DNA intercalator in HCV helicase counter-screen; AID 1945; inhibition, % at 7.9 µM; shares compounds with HCV NS3 hel inh; DNA fluorescent intercalator displacement, fluorescence; 1,600 tested, 4% active;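 also: 0% = vehicle and 100% = reference compound; higher means more displacement of ethidium bromide from the DNA hairpin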
FID counter DR = displaces fluorescent intercalator from DNA, HCV helicase counter-screen | shares compounds with HCV NS3 hel inh | fluorescent intercalator displacement from DNA, fluorescence | IC50, µM | 120 tested, under 10 active | AID 2172; call rule not given here
Active calls of the source: *; · = no result given. Rule as the data show it, unless noted: active = inhibition above about 37%; inactive = the rest.

SMILES	HSP90 inh	DNA FID counter-1	core dimer inh	HSF1 inhib	HCV NS3 hel inh	HSF-1 act	NS3 helicase cf	DNA FID counter-2	others
CC1=CC2=NC(=O)/C(=C/c3coc4ccc(Cl)cc4c3=O)C(=N)N2O1	2	-3	7	1	42*	1	-20	5
COC(=O)CNC(=O)C1CC(=O)N(CCc2ccc(F)cc2)C1 (stereo unspecified)	2	-2	-6	-6	0	-6	·	·
NN1C(=O)/C(=C\c2ccco2)SC1=S	5	-5	-2	-15	38*	-1	-12	-1
Cc1cc(C(=O)CSc2nnnn2-c2ccccc2)c(C)n1-c1ccc2c(c1)OCO2	2	-12	15	-6	37*	6	5	-14
COc1ccc(CC(=O)N2CCc3ccccc3C2)cc1	-1	-14	·	6	-6	29	·	·
O=C(COC(=O)/C=C/c1ccco1)Nc1cccc([N+](=O)[O-])c1	3	-9	-1	-4	38*	11	-18	-5
COc1ccc2nccnc2c1[N+](=O)[O-]	0	-4	3	3	12	2	·	·
O=C(NCc1ccccn1)C12CC3CC(CC(C3)C1)C2	2	-9	2	-7	2	10	·	·
O=C(CSc1ccc(Cl)cc1)NCc1ccco1	3	-2	1	4	5	20	·	·
Cc1cc(N2C(=O)C(O)=C(C(=O)c3ccco3)C2c2cccc(Oc3ccccc3)c2)no1 (stereo unspecified)	0	-37	6	11	66*	17	116*	2	FID counter DR=>79
O=S(=O)([N-]c1nc2ccccc2nc1-n1cc[n+](Cc2ccccc2)c1)c1ccc(Cl)cc1	10	-9	10	5	37*	5	-2	-33
Cc1ccc(S(=O)(=O)N2CCN(C(=O)CSc3nnnn3C)C2)cc1	-1	0	-5	-4	-4	12	·	·
O=C(NCCc1ccccc1)C(c1cccs1)N(C(=O)c1csnn1)C1CC1 (stereo unspecified)	3	-15	3	2	4	15	·	·
Cn1c(=O)c2nc(Cl)n(Cc3ccc(Cl)cc3Cl)c2n(C)c1=O	-2	-1	·	·	-1	·	·	·
CCN(CC)C(=O)CN(Cc1ccccc1)S(=O)(=O)c1ccc(F)cc1	3	-12	-5	-11	1	-33	·	·
CC(=O)Oc1ccc(C23CC4CC(CC(C4)C2)C3)cc1C(=O)O	2	-26	7	-3	40*	-7	28	-26
COc1ccc(-c2ccc(CCC(=O)O)n2-c2ccccc2O)cc1	4	-19	-1	11	45*	8	6	-3
COc1cc(/C=N/NC(=O)CC2(C)OCCCO2)ccc1OCc1ccccc1	-4	-28	-7	11	-2	26	·	·
O=C(Cn1c(=O)n(Cc2ccco2)c(=O)c2c3c(sc21)CCCC3)Nc1ccccc1	12	-28	48*	3	47*	-7	5	7
Cc1cccc(NC(=O)CC2Nc3cccc4cccc(c34)NC2=O)c1 (stereo unspecified)	7	-12	-14	3	45*	13	-26	14
CN1CCN(S(=O)(=O)c2ccc(N3CCN(C(c4ccccc4)c4ccccc4)CC3)nc2)CC1	1	-2	3	2	43*	9	8	51*
COC1=C(c2ccccc2)C(=O)c2ccccc2C1=O	0	1	-13	1	11	15	·	·
Cc1ccc(C2C(C(=O)c3cc4ccccc4o3)=C(O)C(=O)N2c2cc(C)on2)cc1 (stereo unspecified)	-5	-37	0	20	65*	14	123*	-24	FID counter DR=>79
CC[C@H]1OC(=O)[C@H](C)[C@@H](O[C@H]2C[C@@](C)(OC)[C@@H](O)[C@H](C)O2)[C@H](C)[C@@H](O[C@@H]2O[C@H](C)C[C@H](N(C)C)[C@H]2O)[C@](C)(O)C[C@@H](C)C(=O)[C@H](C)[C@@H](O)[C@]1(C)O	-3	-14	3	0	47*	-3	75*	-25
O=C(CN(c1ccc(Br)cc1)S(=O)(=O)c1ccc(Cl)c([N+](=O)[O-])c1)NCCc1ccccc1	-2	-1	2	-5	0	-15	·	·
SMILES	HSP90 inh	DNA FID counter-1	core dimer inh	HSF1 inhib	HCV NS3 hel inh	HSF-1 act	NS3 helicase cf	DNA FID counter-2	others
O=C(COc1cccc2cccnc12)Nc1ccccc1	-2	-8	-4	17	10	21	·	·
Cc1ccc(NS(=O)(=O)c2cc(C(=O)Nc3cccnc3)ccc2C)cc1	-4	-24	·	2	-5	7	·	·
CC1=NN(c2cccc(C(=O)O)c2)C(=O)/C1=C\C=C\c1ccco1	-1	-21	39	4	42*	14	76*	4
COc1ccc(C(c2c(N)[nH]c(=S)[nH]c2=O)c2c(N)[nH]c(=S)[nH]c2=O)cc1	-3	-6	0	1	6	-4	·	·
Fc1ccc(NC(=S)Nc2cccc3ccccc23)cc1F	8	3	2	8	44*	5	10	6
CN(C)c1ccc(N=Cc2ccco2)cc1	-2	3	-16	·	41*	·	5	11
COc1ccc(C(=O)NCc2nnc(SCC(=O)N3CCC(C)CC3)o2)cc1	0	-15	0	-9	-1	-35	·	·
O=C(CCCCCNC(=O)N1CCn2c1nc1ccccc12)N[C@H](C(=O)O)c1ccccc1	-1	-31	-3	-2	-7	-2	·	·
Oc1ccc(Br)cc1C=Nc1ccc2c3c(cccc13)CC2	0	-13	-21	2	48*	3	-5	12
Cc1cc(OCc2nnc(SC(C)C(=O)O)n2-c2ccccc2)ccc1Cl (stereo unspecified)	1	-33	-1	-4	53*	-12	40*	-27
Cc1cc(C(=O)COC(=O)C23CC4CC(CC(O)(C4)C2)C3)c(C)n1-c1c(C)n(C)n(-c2ccccc2)c1=O	1	-24	-3	1	-1	32	·	·
COc1ccc(C)cc1NC(=O)C(Sc1nnc(-c2ccncc2)n1-c1ccc(Cl)cc1)c1ccccc1 (stereo unspecified)	7	-17	27	11	-21	25	·	·
Cc1ccc(NC(=O)CN2C(=O)N/C(=C/c3cccn3-c3ccc(C(=O)O)cc3)C2=O)cc1	-2	-15	-35	·	33	·	·	·
CCOC(=O)c1cc2c(=O)n3ccccc3nc2n(Cc2ccco2)c1=NC(=O)c1ccc(OC)cc1OC	3	-24	16	-2	51*	-10	-9	-6

High-throughput results deposited in PubChem BioAssay by several laboratories.
